# Tests used:
# Assay type in all cases: functional
# [1] = system: Streptococcus pneumoniae; experiment: Antimicrobial activity against Streptococcus pneumoniae isolate 3681 by agar dilution method
# Method in brief: (§1)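 Agar dilution MIC on Mueller-Hinton agar with 5% sheep blood, inocula 10^4 CFU/spot; amoxicillin-clavulanate combined 1:2; S. pneumoniae ATCC 49619 quality control each run.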
# [2] = system: Streptococcus pneumoniae; experiment: Antimicrobial activity against Streptococcus pneumoniae isolate 2688 by agar dilution method; method in brief: as §1
# [3] = system: Streptococcus pneumoniae; experiment: Antimicrobial activity against Streptococcus pneumoniae 5 by time-kill analysis
# Method in brief: (§2)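 Time-kill in cation-adjusted Mueller-Hinton broth with 5% lysed horse blood; inocula 5 × 105 to 5 × 10^6 CFU/ml; drugs at MIC, 2× and 4× MIC; 35°C shaking water bath; viable counts at 0, 3, 6, 12 and 24 h. Bactericidal if ≥3 log10 CFU/ml (99.9%) reduction from original inoculum; 90% and 99% killing also scored.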
# [4] = system: Streptococcus pneumoniae; experiment: Antimicrobial activity against Streptococcus pneumoniae isolate 3791 by agar dilution method; method in brief: as §1
# [5] = system: Streptococcus pneumoniae; experiment: Antimicrobial activity against Streptococcus pneumoniae isolate 1055 by agar dilution method
# [6] = system: Streptococcus pneumoniae; experiment: Antimicrobial activity against Streptococcus pneumoniae isolate 1147 by agar dilution method; method in brief: as §1
# [7] = system: Streptococcus pneumoniae; experiment: Antimicrobial activity against Streptococcus pneumoniae isolate 24 by agar dilution method
# [8] = system: Streptococcus pneumoniae; experiment: Antimicrobial activity against Streptococcus pneumoniae 7 by time-kill analysis
# Method in brief: as §2, with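 “12,” for “12 and”, “=” for “if”, “drop” for “reduction”, “90%/99%/99.9%” for “90% and 99%”, “scored per strain.” for “also scored.”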
# [9] = system: Streptococcus pneumoniae; experiment: Antimicrobial activity against Streptococcus pneumoniae isolate 1564 by agar dilution method
# [10] = system: Streptococcus pneumoniae; experiment: Antimicrobial activity against Streptococcus pneumoniae 1 by time-kill analysis; method in brief: as §2
# [11] = system: Streptococcus pneumoniae; experiment: Antimicrobial activity against Streptococcus pneumoniae isolate 1146 by agar dilution method; method in brief: as §1
# [12] = system: Streptococcus pneumoniae; experiment: Antimicrobial activity against Streptococcus pneumoniae 11 by time-kill analysis
# Method in brief: as §2, with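 “12,” for “12 and”, “=” for “if”, “drop” for “reduction”, “90%/99%/99.9%” for “90% and 99%”, “scored per strain.” for “also scored.”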
# [13] = system: Streptococcus pneumoniae; experiment: Antimicrobial activity against Streptococcus pneumoniae isolate 37 by agar dilution method; method in brief: as §1
# [14] = system: Streptococcus pneumoniae; experiment: Antimicrobial activity against Streptococcus pneumoniae isolate 2880 by agar dilution method; method in brief: as §1
# [15] = system: Streptococcus pneumoniae; experiment: Antimicrobial activity against Streptococcus pneumoniae 4 by time-kill analysis
# Method in brief: as §2, with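 “12,” for “12 and”, “=” for “if”, “drop” for “reduction”, “90%/99%/99.9%” for “90% and 99%”, “scored per strain.” for “also scored.”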
# [16] = system: Streptococcus pneumoniae; experiment: Antimicrobial activity against Streptococcus pneumoniae isolate 3587 by agar dilution method
# [17] = system: Streptococcus pneumoniae; experiment: Antimicrobial activity against Streptococcus pneumoniae isolate 1394 by agar dilution method
# [18] = system: Streptococcus pneumoniae; experiment: Antimicrobial activity against penicillin-resistant Streptococcus pneumoniae by agar dilution method; method in brief: as §1
# [19] = system: Streptococcus pneumoniae; experiment: Antimicrobial activity against Streptococcus pneumoniae isolate 3412 by agar dilution method; method in brief: as §1
# [20] = system: Streptococcus pneumoniae; experiment: Antimicrobial activity against Streptococcus pneumoniae isolate 1424 by agar dilution method; method in brief: as §1
# [21] = system: Streptococcus pneumoniae; experiment: Antimicrobial activity against Streptococcus pneumoniae isolate 3455 by agar dilution method
# [22] = system: Streptococcus pneumoniae; experiment: Antimicrobial activity against Streptococcus pneumoniae isolate 4755 by agar dilution method; method in brief: as §1
# [23] = system: Streptococcus pneumoniae; experiment: Antimicrobial activity against Streptococcus pneumoniae 2 by time-kill analysis
# Method in brief: as §2, with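 “12,” for “12 and”, “=” for “if”, “drop” for “reduction”, “90%/99%/99.9%” for “90% and 99%”, “scored per strain.” for “also scored.”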
# [24] = system: Streptococcus pneumoniae; experiment: Antimicrobial activity against Streptococcus pneumoniae isolate 3263 by agar dilution method
# [25] = system: Streptococcus pneumoniae; experiment: Antimicrobial activity against Streptococcus pneumoniae 19A by agar dilution method; method in brief: as §1
# [26] = system: Streptococcus pneumoniae; experiment: Antimicrobial activity against Streptococcus pneumoniae isolate 2617 by agar dilution method; method in brief: as §1
# [27] = system: Streptococcus pneumoniae; experiment: Antimicrobial activity against Streptococcus pneumoniae isolate 1397 by agar dilution method; method in brief: as §1
# [28] = system: Streptococcus pneumoniae; experiment: Antimicrobial activity against Streptococcus pneumoniae 6 by time-kill analysis
# Method in brief: as §2, with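 “12,” for “12 and”, “=” for “if”, “drop” for “reduction”, “90%/99%/99.9%” for “90% and 99%”, “scored per strain.” for “also scored.”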
# [29] = system: Streptococcus pneumoniae; experiment: Antimicrobial activity against Streptococcus pneumoniae isolate 3481 by agar dilution method; method in brief: as §1
# [30] = system: Streptococcus pneumoniae; experiment: Antimicrobial activity against Streptococcus pneumoniae isolate 33 by agar dilution method; method in brief: as §1
# [31] = system: Streptococcus pneumoniae; experiment: Antimicrobial activity against Streptococcus pneumoniae isolate 3275 by agar dilution method; method in brief: as §1
# [32] = system: Streptococcus pneumoniae; experiment: Antimicrobial activity against Streptococcus pneumoniae 10 by time-kill analysis
# Method in brief: as §2, with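 “12,” for “12 and”, “=” for “if”, “drop” for “reduction”, “90%/99%/99.9%” for “90% and 99%”, “scored per strain.” for “also scored.”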
# [33] = system: Streptococcus pneumoniae; experiment: Antimicrobial activity against Streptococcus pneumoniae isolate 1384 by agar dilution method; method in brief: as §1
# [34] = system: Streptococcus pneumoniae; experiment: Antimicrobial activity against Streptococcus pneumoniae isolate 3260 by agar dilution method
# [35] = system: Streptococcus pneumoniae; experiment: Antimicrobial activity against penicillin-intermediate Streptococcus pneumoniae by agar dilution method
# [36] = system: Streptococcus pneumoniae; experiment: Antimicrobial activity against Streptococcus pneumoniae isolate 3346 by agar dilution method
# [37] = system: Streptococcus pneumoniae; experiment: Antimicrobial activity against penicillin-susceptible Streptococcus pneumoniae by agar dilution method
# [38] = system: Streptococcus pneumoniae; experiment: Antimicrobial activity against Streptococcus pneumoniae isolate 3458 by agar dilution method
# [39] = system: Streptococcus pneumoniae; experiment: Antimicrobial activity against Streptococcus pneumoniae 8 by time-kill analysis
# Method in brief: as §2, with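 “12,” for “12 and”, “=” for “if”, “drop” for “reduction”, “90%/99%/99.9%” for “90% and 99%”, “scored per strain.” for “also scored.”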
# [40] = system: Streptococcus pneumoniae; experiment: Antimicrobial activity against Streptococcus pneumoniae isolate 2686 by agar dilution method; method in brief: as §1
# [41] = system: Streptococcus pneumoniae; experiment: Antimicrobial activity against Streptococcus pneumoniae isolate 3282 by agar dilution method
# [42] = system: Streptococcus pneumoniae; experiment: Antimicrobial activity against Streptococcus pneumoniae isolate 3374 by agar dilution method; method in brief: as §1
# [43] = system: Streptococcus pneumoniae; experiment: Antimicrobial activity against Streptococcus pneumoniae isolate 4747 by agar dilution method; method in brief: as §1
# [44] = system: Streptococcus pneumoniae; experiment: Antimicrobial activity against Streptococcus pneumoniae isolate 2874 by agar dilution method; method in brief: as §1
# [45] = system: Streptococcus pneumoniae; experiment: Antimicrobial activity against Streptococcus pneumoniae 12 by time-kill analysis
# Method in brief: as §2, with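 “12,” for “12 and”, “=” for “if”, “drop” for “reduction”, “90%/99%/99.9%” for “90% and 99%”, “scored per strain.” for “also scored.”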
# [46] = system: Streptococcus pneumoniae; experiment: Antimicrobial activity against Streptococcus pneumoniae 9 by time-kill analysis; method in brief: as §2
# [47] = system: Streptococcus pneumoniae; experiment: Antimicrobial activity against Streptococcus pneumoniae 3 by time-kill analysis
# Method in brief: as §2, with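 “12,” for “12 and”, “=” for “if”, “drop” for “reduction”, “90%/99%/99.9%” for “90% and 99%”, “scored per strain.” for “also scored.”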
smiles,measurement,setting,value
O=C(O)c1cn(C2CC2)c2cc(N3CCNCC3)c(F)cc2c1=O [CIPROFLOXACIN],MIC,[1],1 µg/mL
same,MIC,[2],1 µg/mL
same,MIC,[3],1 µg/mL
same,MIC,[4],1 µg/mL
same,MIC,[5],32 µg/mL
same,MIC,[6],32 µg/mL
same,MIC,[7],1 µg/mL
same,MIC,[8],1 µg/mL
same,MIC,[9],1 µg/mL
same,MIC,[10],> 32 µg/mL
same,MIC,[11],32 µg/mL
same,MIC,[12],1 µg/mL
same,MIC,[13],1 µg/mL
same,MIC,[14],1 µg/mL
same,MIC,[15],16 µg/mL
COc1c(N2CCNC(C)C2)c(F)cc2c(=O)c(C(=O)O)cn(C3CC3)c12 (stereo unspecified) [GATIFLOXACIN],MIC,[16],0.25 µg/mL
same,MIC,[17],0.5 µg/mL
same,MIC,[1],0.5 µg/mL
same,MIC50,[18],0.5 µg/mL
same,MIC90,[18],1 µg/mL
same,MIC,[19],0.25 µg/mL
same,MIC,[20],0.25 µg/mL
same,MIC,[21],0.5 µg/mL
same,MIC,[22],0.25 µg/mL
same,MIC,[2],0.5 µg/mL
same,MIC,[23],0.25 µg/mL
same,MIC,[3],0.5 µg/mL
same,MIC,[24],0.25 µg/mL
same,MIC50,[25],0.5 µg/mL
same,MIC90,[25],0.5 µg/mL
same,MIC,[26],0.5 µg/mL
same,MIC,[27],0.5 µg/mL
same,MIC,[4],0.5 µg/mL
same,MIC,[5],16 µg/mL
same,MIC,[28],0.25 µg/mL
same,MIC,[6],4 µg/mL
same,MIC,[29],0.25 µg/mL
same,MIC,[30],0.5 µg/mL
same,MIC,[7],0.5 µg/mL
same,MIC,[8],0.5 µg/mL
same,MIC,[9],0.5 µg/mL
same,MIC,[31],0.25 µg/mL
same,MIC,[32],0.25 µg/mL
same,MIC,[10],4 µg/mL
same,MIC,[11],2 µg/mL
same,MIC,[33],0.5 µg/mL
same,MIC,[34],0.125 µg/mL
same,MIC50,[35],0.25 µg/mL
same,MIC90,[35],0.5 µg/mL
same,MIC,[36],0.125 µg/mL
same,MIC,[12],0.5 µg/mL
same,MIC50,[37],0.5 µg/mL
same,MIC90,[37],4 µg/mL
same,MIC,[13],0.5 µg/mL
same,MIC,[38],0.5 µg/mL
same,MIC,[39],0.25 µg/mL
same,MIC,[40],0.25 µg/mL
same,MIC,[41],0.125 µg/mL
same,MIC,[42],0.25 µg/mL
same,MIC,[14],0.25 µg/mL
same,MIC,[43],0.125 µg/mL
same,MIC,[44],0.5 µg/mL
same,MIC,[45],0.25 µg/mL
same,MIC,[15],4 µg/mL
same,MIC,[46],0.5 µg/mL
same,MIC,[47],0.25 µg/mL

# Reference: ChEMBL document CHEMBL1649446, “Comparative antipneumococcal activities of sulopenem and other drugs” (2009)
